From ChEMBL document CHEMBL1153722, “Design, synthesis, and characterization of peptide-based rab geranylgeranyl transferase inhibitors” (J Med Chem, 2009)
Values joined by “and” are separate entries in the source; they are usually repeats but may differ in a detail not shown here. Identical values can stand only once. Active and inactive are the calls of the source. The calls are words filed in the database; no cut-off is given here. Square brackets hold non-standard residues; d marks the D form. Peptide text beside a SMILES is read from it. * marks the point of attachment. NMeF = CN[C@@H](Cc1ccccc1)C(=O)O; Undecanoyl = CCCCCCCCCCC(=O)*; pGlu = O=C1CC[C@@H](C(=O)O)N1; Ac6c = NC1(C(=O)O)CCCCC1; Cbz = O=C(OCc1ccccc1)*; NHOH = ON*

Key:
[1] = Inhibition of rat recombinant Rab geranylgeranyltransferase iin presence of canine Rab7 and rat REP1 by NBD-FPP based continuous fluorimetric assay
Outline: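 Continuous fluorometric assay in 96/384-well format: 3 μM Rab7, 3 μM REP1, 9 μM NBD-FPP and 400 nM RabGGTase, with or without inhibitor. IC50 was calculated from three independent measurements.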

[2] = species: Rattus norvegicus; test: Inhibition of rat recombinant Rab geranylgeranyltransferase at 100 uM in presence of canine Rab7 and rat REP1 NBD-FPP based continuous fluorimetric assay
Outline: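 Continuous fluorometric assay in 96/384-well format: 3 μM Rab7, 3 μM REP1, 9 μM NBD-FPP and 400 nM RabGGTase, with or without inhibitor. […] IC50 was calculated from three independent measurements.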

[3] = Displacement of Mant-FPP from rat recombinant Rab geranylgeranyltransferase by co-titration based fluorescence assay
Outline: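 RabGGTase was titrated into 300 nM Mant-FPP at several fixed inhibitor concentrations. Apparent Kd of Mant-FPP was obtained at each inhibitor level by quadratic fitting. Linear versus hyperbolic dependence of apparent Kd on inhibitor concentration was taken as competitive versus partially competitive binding.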

[4] = species: Rattus norvegicus; test: Displacement of NBD-FPP from rat recombinant Rab geranylgeranyltransferase by fluorescence titration
Outline: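 Displacement titration: 400 nM NBD-FPP was pre-equilibrated with 550 nM RabGGTase. Inhibitor was added stepwise in 1 or 5 μM increments while NBD fluorescence was monitored. The end point was controlled by a final addition of GGPP to 4 μM.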

[5] = system: COS-7 (Chlorocebus aethiops); test: Inhibition of recombinant Rab geranylgeranyltransferase expressed in COS-7 cells assessed as inhibition of geranylgeranylation of EYFP-Rab7 protein by Western blot; set-up: concentration or dose not given beside the values; conditions: dose or concentration not given here
[6] = system: COS-7 (Chlorocebus aethiops); test: Inhibition of recombinant Rab geranylgeranyltransferase expressed in COS-7 cells assessed as inhibition of geranylgeranylation of EYFP-Rab7 protein at 10 to 100 uM by Western blot relative to compactin
[7] = Inhibition of rat recombinant Rab geranylgeranyltransferase by SDS-PAGE end point assay
Outline: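 End-point transfer of fluorescent prenyl analogues (NBD-GPP or NBD-FPP) to protein substrates was run for 10 min at varied inhibitor concentrations. Substrates were GST-KiRas for FTase, GST-RhoA for GGTase-I and Rab7 for RabGGTase. Reactions were quenched with SDS sample buffer and run on SDS-PAGE. Fluorescent bands were quantified by densitometry.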

Structure (SMILES)	IC50 [1] [µM]	inhibition [2]	also measured
O=C(CNC(=O)c1csc(-c2cccs2)n1)N[C@@H](Cc1ccccc1)C(=O)N[C@@H](Cc1c[nH]cn1)C(=O)O	41		
CN(C(=O)[C@@H](Cc1c[nH]cn1)NC(=O)/C=C/c1ccc(-c2ccccc2)cc1)[C@H](CN[C@@H](Cc1ccc(O)cc1)C(=O)O)Cc1ccc(O)cc1	22.7		
Cc1nc(C(=O)NCC(=O)N[C@@H](Cc2ccccc2)C(=O)N[C@@H](Cc2c[nH]cn2)C(=O)O)c(C)o1	> 50		
CCCCCc1ccc(CCC(=O)N[C@H](Cc2ccc(O)cc2)C(=O)N[C@@H](Cc2ccc(O)cc2)C(=O)N[C@@H](Cc2ccccc2)C(=O)O)cc1	11		
O=C(CNC(=O)c1coc(-c2ccccc2)n1)N[C@@H](Cc1ccccc1)C(=O)N[C@@H](Cc1c[nH]cn1)C(=O)O	45		
CCCCC(=O)N[C@@H](Cc1c[nH]cn1)C(=O)N[C@@H](Cc1ccccc1)C(=O)N[C@@H](Cc1ccc(O)cc1)CN(C)CCc1ccccn1	> 100		
CCCCCCCCCCC(=O)N[C@@H](Cc1c[nH]cn1)C(=O)N[C@@H](Cc1c[nH]cn1)C(=O)N[C@@H](Cc1ccc(O)cc1)C(=O)NCCc1ccccn1	> 100	80%	
CCCCCCCCCCC(=O)N[C@@H](Cc1ccc(O)cc1)C(=O)N[C@@H](Cc1c[nH]cn1)C(=O)N[C@@H](Cc1ccc(O)cc1)C(=O)NCCCCN	7.1		
CCCCCCCCCCC(=O)N[C@@H](Cc1c[nH]cn1)C(=O)N[C@@H](Cc1c[nH]cn1)C(=O)N[C@@H](Cc1ccc(O)cc1)C(=O)NCCCCN	5.2		
O=C(CNC(=O)[C@H](Cc1cn(C(c2ccccc2)(c2ccccc2)c2ccccc2)cn1)NC(=O)c1coc(-c2ccccc2)n1)N[C@@H](Cc1ccccc1)C(=O)O	30		
O=C(CNC(=O)c1csc(-c2cccnc2)n1)N[C@@H](Cc1ccccc1)C(=O)N[C@@H](Cc1c[nH]cn1)C(=O)O	> 50		
CCCCCCCCCCCOc1ccc(C(=O)N[C@@H](Cc2c[nH]cn2)C(=O)N[C@@H](Cc2c[nH]cn2)C(=O)N[C@@H](Cc2c[nH]cn2)C(=O)N(C)CCc2ccccn2)cc1	12.1		
CCC/C=C\c1ccccc1/C=C/C(=O)N[C@H](Cc1c[nH]cn1)C(=O)N(C)[C@H](CN[C@H](Cc1ccccc1)C(=O)O)Cc1ccc(O)cc1	15.2		
CCCCCCCCCCCOc1ccc(C(=O)N[C@@H](Cc2c[nH]cn2)C(=O)N[C@@H](Cc2ccc(O)cc2)C(=O)N[C@@H](Cc2ccccc2)C(=O)NCCCn2ccnc2)cc1	12.3	7%	
O=C(CNC(=O)c1csc(-c2cccnc2)n1)N[C@@H](Cc1ccccc1)C(=O)N[C@@H](Cc1cn(C(c2ccccc2)(c2ccccc2)c2ccccc2)cn1)C(=O)O	37		
CN(C(=O)[C@@H](Cc1c[nH]cn1)NC(=O)OCc1ccccc1)[C@@H](Cc1ccccc1)C(=O)N[C@@H](Cc1ccc(O)cc1)C(=O)O	22.7		Ki [3]: 4.5 µM; Activity [4]: Active
CCCCCCCCCCCOc1ccc(C(=O)N[C@@H](Cc2c[nH]cn2)C(=O)N[C@@H](Cc2c[nH]cn2)C(=O)N[C@@H](Cc2c[nH]cn2)C(=O)NCCCCN)cc1	24		
CN(C(=O)[C@H](Cc1cnc[nH]1)NC(=O)OCc1ccccc1)[C@@H](Cc1ccccc1)C(=O)N[C@@H](Cc1ccc(O)cc1)C(=O)NO			Ki [3]: 14.5 µM; Activity [4]: Active; inhibition [5]: 70%; Activity [6]: Dose-dependent effect
CCCCCCCCCCCCCCC(=O)N[C@@H](Cc1c[nH]cn1)C(=O)N[C@@H](Cc1ccccc1)C(=O)N[C@@H](Cc1ccc(O)cc1)CN(C)CCc1ccccn1	26		
CN(C(=O)[C@H](Cc1c[nH]cn1)NC(=O)OCc1ccccc1)[C@@H](Cc1ccccc1)C(=O)N[C@H](Cc1ccc(O)cc1)C(=O)NO	13.6		
O=C(CNC(=O)[C@H](Cc1c[nH]cn1)NC(=O)c1coc(-c2ccccc2)n1)N[C@@H](Cc1c[nH]cn1)C(=O)O	> 50		
CN(C(=O)[C@H](Cc1cnc[nH]1)NC(=O)OCc1ccccc1)[C@@H](Cc1ccccc1)C(=O)N[C@@H](Cc1c[nH]c2ccccc12)C(=O)NO (Cbz-His-[NMeF]-Trp-{NHOH})			inhibition [5]: 70%; Activity [6]: Dose-dependent effect
CCCCCc1ccc(CCC(=O)N[C@H](Cc2c[nH]cn2)C(=O)N(C)[C@H](CN[C@@H](Cc2ccccc2)C(=O)O)Cc2ccccc2)cc1	19		
O=C(O)C(O)(Cc1cccnc1)P(=O)(O)O (stereo unspecified)			inhibition [5]: 70%; Activity [6]: Dose-dependent effect
CN(C(=O)[C@@H](Cc1c[nH]cn1)NC(=O)OCc1ccccc1OCc1ccccc1)[C@H](CN[C@@H](Cc1ccccc1)C(=O)O)Cc1ccc(O)cc1	15.6		

Structure (SMILES)	IC50 [1] [µM]	inhibition [2]	also measured
O=C(CNC(=O)[C@H](Cc1c[nH]cn1)NC(=O)c1coc(-c2ccccc2)n1)N[C@@H](Cc1ccccc1)C(=O)O	> 50		
CCCCCCCCCCCOc1ccc(C(=O)N[C@@H](Cc2ccc(O)cc2)C(=O)N[C@@H](Cc2ccc(O)cc2)C(=O)N[C@@H](Cc2ccc(O)cc2)C(=O)NCCCCN)cc1	11.6		
CCCCCc1ccc(CCC(=O)N[C@H](Cc2ccc(O)cc2)C(=O)N[C@@H](Cc2ccc(O)cc2)C(=O)N[C@@H](C[Si]2(C)CCCCC2)C(=O)O)cc1	19.1		
CC(C)(C)OC(=O)n1cnc(C[C@H](NC(=O)[C@H](Cc2ccccc2)NC(=O)CNC(=O)c2coc(-c3ccccc3)n2)C(=O)O)c1	> 50		
Cc1nc(C(=O)NCC(=O)N[C@@H](Cc2ccccc2)C(=O)N[C@@H](Cc2cn(C(c3ccccc3)(c3ccccc3)c3ccccc3)cn2)C(=O)O)c(C)o1	46		
CCCCCCCCCCC(=O)N[C@@H](Cc1ccc(O)cc1)C(=O)N[C@@H](Cc1c[nH]cn1)C(=O)N[C@@H](Cc1ccc(O)cc1)C(=O)OC (Undecanoyl-Tyr-His-Tyr-OMe)	3.9		
O=C(CNC(=O)c1csc(-c2cccs2)n1)N[C@@H](Cc1ccccc1)C(=O)N[C@@H](Cc1cn(C(c2ccccc2)(c2ccccc2)c2ccccc2)cn1)C(=O)O	36		
CCCCCCCCCCC(=O)N[C@@H](Cc1c[nH]cn1)C(=O)N[C@@H](Cc1ccccc1)C(=O)N[C@@H](Cc1ccc(O)cc1)C(=O)N(C)CCc1ccccn1			Ki [3]: 5.4 µM; IC50 [7]: 2.8 µM; inhibition [5]: 70%; Activity [6]: Dose-dependent effect
CN(C(=O)[C@H](Cc1c[nH]cn1)NC(=O)OCc1ccccc1OCc1ccccc1)[C@H](CN[C@@H](Cc1ccccc1)C(=O)O)Cc1ccc(O)cc1	19.3		
C[C@@H](O)[C@H](NC(=O)/C=C/c1ccccc1)C(=O)N[C@@H](Cc1ccccc1)C(=O)N[C@@H](CCC(N)=O)C(=O)Nc1nccs1		86%	
CC(C)C[C@H](NC(=O)[C@@H]1CCC(=O)N1)C(=O)N[C@@H](CCCCN)C(=O)NC1(C(=O)O)CCCCC1 ([pGlu]LK[Ac6c]-OH)		102% and 98%	
CC[C@H](C)[C@H](NC(=O)c1ccc(-c2ccccc2)cc1)C(=O)N[C@@H](C(=O)N[C@@H](CCC(N)=O)C(=O)N1CCCCC1)C(C)C		100%	
O=C(CCc1ccc(F)cc1)N[C@@H](Cc1ccc(O)cc1)C(=O)NCC(=O)N[C@@H](Cc1ccc(O)cc1)C(=O)Nc1ccc(F)cc1		80%	
CCCCCCCCCCCOc1ccc(C(=O)N[C@@H](Cc2c[nH]cn2)C(=O)N[C@@H](Cc2c[nH]cn2)C(=O)N[C@@H](Cc2c[nH]cn2)C(N)=O)cc1		32%	
O=C(N[C@@H](CO)C1=N[C@H](C(=O)O)CO1)c1coc(-c2ccccc2)n1		93%	
O=C(CCc1ccc(-c2ccccc2)cc1)N[C@H](Cc1cnc[nH]1)C(=O)N[C@@H](Cc1ccc(O)cc1)C(=O)N[C@@H](Cc1ccccc1)C(=O)O		48%	
CC[C@H](C)[C@H](NC(=O)c1ccc(-c2ccccc2)cc1)C(=O)N[C@@H](C(=O)N[C@@H](CCC(N)=O)C(=O)N(C)OC)C(C)C		109%	
COc1ccc(NC(=O)[C@H](CCC(N)=O)NC(=O)[C@H](Cc2ccccc2)NC(=O)[C@H](CO)NC(=O)CCc2ccccc2)cc1		101%	
O=C(CCc1ccc(F)cc1)N[C@@H](Cc1ccc(O)cc1)C(=O)NCC(=O)N[C@@H](Cc1ccc(O)cc1)C(=O)Nc1ccc(F)cc1F		89%	
CCCCOC(=O)[C@H](Cc1ccc(O)cc1)NC(=O)CNC(=O)[C@H](Cc1ccc(O)cc1)NC(=O)CCc1ccc(F)cc1		47%	
O=C(/C=C/c1ccc(F)cc1)N[C@@H](CO)C(=O)N[C@@H](Cc1ccccc1)C(=O)N[C@@H](CO)C(=O)N1CCOCC1		75%	
O=C(CNC(=O)c1coc(-c2ccccc2)n1)N[C@@H](Cc1ccccc1)C(=O)N[C@@H](Cc1cn(Cc2ccccc2)cn1)C(=O)O	> 50		
CCCCCCCCCCC(=O)N[C@@H](Cc1c[nH]cn1)C(=O)N[C@@H](Cc1ccccc1)C(=O)N[C@@H](Cc1ccc(O)cc1)C(=O)NCCCn1ccnc1		101%	
CCCCCCCCCCCCCCCC(=O)N[C@@H](Cc1ccc(O)cc1)C(=O)N[C@@H](Cc1ccc(O)cc1)C(=O)N[C@@H](Cc1ccc(O)cc1)C(=O)OCCN		110%	
